# Reference: ChEMBL document CHEMBL1125713, “Synthesis and antiarrhythmic activity of cis-2,6-dimethyl-alpha,alpha-diaryl-1-piperidinebutanols” (1991)
# Legend:
# [1] = species: Canis familiaris; experiment: Compound was evaluated for the activity rating; assay type: functional, Canis lupus familiaris
# How it was run: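 In ligated dogs given 5 mg/kg iv over 5 min, group % normal beats was plotted at end of dose, 20 min and 1 h. The area under this curve minus the control area was divided by the same area for an ideal response (100% normal beats for the whole hour), then multiplied by 100.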
# [2] = system: Canis familiaris; experiment: Antiarrhythmic effect in coronary artery ligated dogs model at a dose of 5 mg/kg, value noted at end dose.; assay type: functional, Canis lupus familiaris, Heart
# How it was run: (§1)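 Coronary-ligated dogs with ventricular arrhythmias. Dosing was 5 mg/kg in 10–20 mL isotonic saline, given as an iv infusion over 5 min. Limb lead II ECG was monitored continuously for up to 6 h. Percent normal sinus beats was scored at control, end of dose, 20 min and 1 h. Values are mean ± SEM for three or more animals, mean ± SD for two.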
# [3] = system: Canis familiaris; experiment: Antiarrhythmic effect in coronary artery ligated dogs model at a dose of 5 mg/kg, administered intravenously and value noted at 20 min; assay type: functional, Canis lupus familiaris, Heart; details: route intravenous; how it was run: as §1
# [4] = system: Canis familiaris; experiment: Antiarrhythmic effect in coronary artery ligated dog model at a dose of 5 mg/kg, administered intravenously and value noted at 1 hr; assay type: functional, Canis lupus familiaris, Heart; details: route intravenous; how it was run: as §1
# [5] = species: Canis familiaris; experiment: Compound was evaluated for the degree of tachycardia.; assay type: functional, Canis lupus familiaris
# How it was run: (§2)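 Conscious normal dogs received 5 mg/kg iv over 5 min, with heart rate from limb lead II ECG. Tachycardia was graded as severe (≥200 beats/min), moderate (160–199), slight (<160 after a rise of ≥20) or none (change <20 beats/min).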
# [6] = system: Canis familiaris; experiment: Compound was evaluated for the heart rate effect in normal dogs at a dose of 5 mg/kg, administered intravenously and value noted at 20 min.; assay type: functional, Canis lupus familiaris; details: route intravenous
# How it was run: (§3)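 Conscious normal dogs, trained and sling-restrained, received the same iv dosing: 5 mg/kg infused over 5 min. Heart rate came from continuous limb lead II ECG at control, end of dose, 20 min and 1 h. Values are mean ± SD for two dogs.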
# [7] = system: Canis familiaris; experiment: Compound was evaluated for the heart rate effect in normal dogs at a dose of 5 mg/kg, administered intravenously and value noted at end dose.; assay type: functional, Canis lupus familiaris; details: route intravenous; how it was run: as §3
# [8] = species: Canis familiaris; experiment: Compound was evaluated for the duration of sustained effect; assay type: functional, Canis lupus familiaris
# How it was run: (§4)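 Normal dogs received 5 mg/kg iv over 5 min, with heart rate tracked by continuous ECG. Dogs above 140 beats/min were followed until the rate fell to 140. The sustained effect was rated long (>2 h), moderate (0.5–2 h) or short (<0.5 h).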
# [9] = system: Canis familiaris; experiment: Compound was evaluated for the heart rate effect in normal dogs at a dose of 5 mg/kg, administered intravenously and value noted at 1h.; assay type: functional, Canis lupus familiaris; details: route intravenous; how it was run: as §3
# [10] = species: Canis familiaris; experiment: Compound was evaluated for the degree of tachycardia; 160-199; assay type: functional, Canis lupus familiaris; how it was run: as §2
# [11] = species: Canis familiaris; experiment: Compound was evaluated for the duration of sustained effect; 0.5-2; assay type: functional, Canis lupus familiaris; how it was run: as §4
# [12] = species: Canis familiaris; experiment: Compound was evaluated for the degree of tachycardia 160-199; assay type: functional, Canis lupus familiaris; how it was run: as §2
# [13] = species: Canis familiaris; experiment: Compound was evaluated for the degree of tachycardia; assay type: functional, Canis lupus familiaris; how it was run: as §2
SMILES,Activity rating [1],Normal beats [2],Normal beats [3],Normal beats [4],Heart rate [5],Heart rate [6],Heart rate [7],Duration [8],Heart rate [9],Heart rate [10],Duration [11],Heart rate [12],Beats/min [6],Beats/min [7],Beats/min [13],Beats/min [9]
Cl.OC(CCCN1CCCCC1)(c1ccccc1)c1ccccn1 (stereo unspecified),17,97%,21%,8%,–,–,–,–,–,–,–,–,–,–,–,–
CC1CCCC(C)N1CCCC(O)(c1ccccc1)c1cccnc1.Cl (stereo unspecified),13,43%,16%,6%,–,–,–,–,–,–,–,–,–,–,–,–
Cc1ccccc1C(O)(CCCN1C(C)CCCC1C)c1ccccc1.Cl (stereo unspecified),60,92%,61%,61%,<160 beats min-1,149 beats min-1,155 beats min-1,>2 h,151 beats min-1,–,–,–,–,–,–,–
CC1CCCC(C)N1CCCC(O)c1ccccc1.Cl (stereo unspecified),35,99%,45%,10%,–,–,–,–,–,–,–,–,–,–,–,–
CC1CCCC(C)N1CCCC(O)(c1ccccn1)c1ccccn1.Cl (stereo unspecified),53,90%,68%,32%,–,–,–,–,–,–,–,–,–,–,–,–
CC1CCCC(C)N1CCCC(O)(c1ccccc1)C1CCCCC1.Cl (stereo unspecified),66,98%,65%,68%,–,152 beats min-1,176 beats min-1,–,121 beats min-1,160 beats min-1,0.5 h,–,–,–,–,–
CCC1CCCCN1CCCC(O)(c1ccccc1)c1ccccc1.Cl (stereo unspecified),46,87%,48%,37%,–,–,–,–,–,–,–,–,–,–,–,–
CC1CCCC(C)N1CCCC(c1ccccc1)c1ccccn1.Cl (stereo unspecified),47,62%,37%,67%,–,–,–,–,–,–,–,–,–,–,–,–
CC1CCCC(C)N1CCCC(C#N)(c1ccccc1)c1ccccc1.Cl (stereo unspecified),82,90%,88%,65%,–,147 beats min-1,168 beats min-1,>2 h,137 beats min-1,–,–,160 beats min-1,–,–,–,–
CC1CCCC(C)N1CCC(C(N)=O)(c1ccccc1)c1ccccc1.Cl (stereo unspecified),39,64%,51%,83%,–,–,–,–,–,–,–,–,–,–,–,–
CC1CCCC(C)N1CCC(O)(c1ccccc1)c1ccccc1.Cl (stereo unspecified),86,97%,96%,74%,–,117 beats min-1,137 beats min-1,–,130 beats min-1,–,–,–,–,–,–,–
CC(=O)NCC(CCCN1C(C)CCCC1C)(c1ccccc1)c1ccccc1.Cl (stereo unspecified),62,95%,71%,53%,–,–,–,–,–,–,–,–,–,–,–,–
CC1CCCC(C)N1CCCC(c1ccccc1)c1ccccc1.Cl (stereo unspecified),94,95%,97%,92%,–,–,–,>2 h,–,–,–,–,218,255,>=200,179
CC1CCCC(C)N1CCCC(O)(c1ccccc1)c1ccccc1.Cl (stereo unspecified),81,96%,86%,76%,–,155 beats min-1,187 beats min-1,–,165 beats min-1,160 beats min-1,–,–,–,–,–,–
CC1CCCC(C)N1CCCC(C(N)=O)(c1ccccc1)c1ccccc1.Cl (stereo unspecified),91,98%,90%,94%,>200 beats min-1,223 beats min-1,235 beats min-1,>2 h,215 beats min-1,–,–,–,–,–,–,–
CC1CCC(C)N1CCCC(O)(c1ccccc1)c1ccccc1.Cl (stereo unspecified),29,69%,39%,35%,>200 beats min-1,218 beats min-1,243 beats min-1,>2 h,193 beats min-1,–,–,–,–,–,–,–
CC1CCCC(C)N1CCC(C#N)(c1ccccc1)c1ccccc1.Cl (stereo unspecified),70,91%,72%,65%,–,–,–,–,–,–,–,–,–,–,–,–
CC1CCCC(C)N1CCCC(O)(c1ccccc1)c1ccncc1 (stereo unspecified),13,51%,11%,7%,–,–,–,–,–,–,–,–,–,–,–,–
CC1CCC(C)N1CCCCC(O)(c1ccccc1)c1ccccn1 (stereo unspecified),42,88%,52%,43%,–,–,–,–,–,–,–,–,–,–,–,–
CC1CCCC(C)N1CCCC(C#N)(c1ccccc1)c1ccccn1 (stereo unspecified),36,100%,50%,97%,<160 beats min-1,154 beats min-1,154 beats min-1,<0.5 h,131 beats min-1,–,–,–,–,–,–,–
CC(=O)NCC(CCN1C(C)CCCC1C)(c1ccccc1)c1ccccc1 (stereo unspecified),53,82%,62%,49%,<160 beats min-1,119 beats min-1,141 beats min-1,<0.5 h,103 beats min-1,–,–,–,–,–,–,–
CC1CCCC(C)N1CCC(CN)(c1ccccc1)c1ccccc1 (stereo unspecified),50,100%,61%,39%,–,–,–,–,–,–,–,–,–,–,–,–
CC1CCCC(C)N1CCCCC(O)(c1ccccc1)c1ccccc1 (stereo unspecified),72,99%,84%,51%,–,139 beats min-1,137 beats min-1,–,140 beats min-1,–,0.5 h,–,–,–,–,–
CC1CCCC(C)N1CCCC(C(N)=O)(c1ccccc1)c1ccccn1 (stereo unspecified),80,96%,87%,62%,–,145 beats min-1,197 beats min-1,–,129 beats min-1,160 beats min-1,0.5 h,–,–,–,–,–
CC1CCCC(C)N1CC(O)(c1ccccc1)c1ccccc1 (stereo unspecified),15,56%,16%,16%,–,92 beats min-1,115 beats min-1,–,96 beats min-1,–,–,–,–,–,–,–
Cl.OC(CCCN1CCCCC1)(c1ccccc1)c1ccccc1 [DIPHENIDOL HYDROCHLORIDE],39,90%,54%,34%,–,155 beats min-1,200 beats min-1,>2 h,142 beats min-1,160 beats min-1,–,–,–,–,–,–
CC(C)N(CCC(C(N)=O)(c1ccccc1)c1ccccn1)C(C)C (stereo unspecified) [DISOPYRAMIDE],49,89%,60%,16%,–,–,–,–,–,–,–,–,–,–,–,–
CC1CCCC(C)N1CCCC(O)(c1ccccc1)c1ccccn1.Cl (stereo unspecified) [PIRMENOL HYDROCHLORIDE],71,94%,80%,59%,–,172 beats min-1,194 beats min-1,>2 h,157 beats min-1,160 beats min-1,–,–,–,–,–,–
